Assay results published in the RNAGym collection of RNA variant scans (doi:10.1126/science.aae0568).
Variants at the floor of the assay were thinned out.

B1: tRNA (parent)
chain: GUUCCGUUGGCGUAAUGGUAACGCGUCUCCCUCCUAAGGAGAAGACUGCGGGUUCGAGUCCCGUACGGAACG

Variants of: B1
Test: yeast fitness relative to wild type (ratio to wild type); higher = fitter; tRNA-Arg(CCU), competitive growth, 37 C, YPD
Procedure, shortened: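 Variants of the tRNA-Arg(CCU) gene, chemically synthesised with a 3% per-site mutation rate at 69 sites, were placed at the native genomic locus in Saccharomyces cerevisiae. The pooled strains were competed in YPD at 37°C for 24 hours in six parallel replicates. Gene amplicons from the start population and from each end population were read by 100-nucleotide paired-end sequencing. Darwinian fitness relative to wild type came from changes in genotype frequencies; genotypes needed ≥ 100 starting reads, and estimates < 0.5 were set to 0.5.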

Variant | yeast fitness
G9A G25C C30U | 0.679
C22U A45U A69U | 0.804
A14G C27G C31A C33G C49U G58C | ≤ 0.5
A20C C49U A70G | 0.748
U28C C29G A43U C49U U54G C66A | ≤ 0.5
U28C C34G G38C A45C | ≤ 0.5
U19A C29G C33U U47A G51A C61U | ≤ 0.5
G17A A20G C31U U35C A57G | 0.573
U2C A40C | 0.851
C27U A36U U54A A69C | 0.624
G18A C29U C31A C55U G68C | ≤ 0.5
U3A C30G G38C A69C | 0.671
C5U C49U U64A | ≤ 0.5
C11U C34U G48A G67U | ≤ 0.5
G12A U32C A42C G44C A69C | ≤ 0.5
A45G G58A A69U | 0.738
U7G U26C C31A G38C | 0.561
C29G C49G | 0.563
C27G C30U G38C G58A | 0.679
G44C G50C G52A U54G C61G | ≤ 0.5
U19C A40C G50A | 0.664

Variant | yeast fitness
C5G A45U C61U C66U | ≤ 0.5
A45C C62G A65C | 0.554
A15C G18C U26C C29A C34G | 0.616
C11A U19C | 0.706
G10A C27A A37U G52A U54C G56C A57G | ≤ 0.5
A15G G48A A65U | 0.759
G38C U64A G68A A69C | ≤ 0.5
C11G G17U A21U A42U | ≤ 0.5
C4A A43U C60A | ≤ 0.5
U3A A15G U47G | 0.794
U35G G52C G63A | 0.551
C29U C33G A40C A57G | ≤ 0.5
G12C C24A | 0.685
C5A C30U C62G G68A | ≤ 0.5
A14G C22U C34U C55A | 0.583
G44C C55G | 0.596
G41C C60G G68A | ≤ 0.5
C5G A40C G52A C62U | ≤ 0.5
G23A C33G | ≤ 0.5
C22G C27G C31G G41A C61G A69U | ≤ 0.5
U3A A21G C31A G48C | ≤ 0.5

Variant | yeast fitness
U19A A20G C29A A40C G50C | ≤ 0.5
C4G U8C G25A A42U A70U | ≤ 0.5
G44A U47G C49G U54G | ≤ 0.5
C11G U53A C55U G56C | ≤ 0.5
A15U A20U G56C | ≤ 0.5
U16C A57U C66U | 0.531
U3G A36U | 0.598
U2C C27A A65G | 0.632
A20C G38A | 0.707
C24G C27U C33U A57C | ≤ 0.5
U8C C11A A43U G48C C60G | ≤ 0.5
C24G C27G | 0.593
G10A A15U A21C G25C C62A | ≤ 0.5
U8C C30A G48A | 0.731
G41A A43U | 0.788
U3C C34A G44A G52A C55U A70G | ≤ 0.5
C4G U19C U47A C49U G68C | ≤ 0.5
U8G G18C C22U C29U C46A C55G | 0.574
G10A C24A A43C | ≤ 0.5
G52U | 0.785
A57C C61U A70U | ≤ 0.5

Variant | yeast fitness
A21G C46U G52C | 0.794
A21U G23C G58U A65G G67A | ≤ 0.5
A15C U28G A45G G51C | 0.554
G9A C30A A57C A70U | ≤ 0.5
U3C C5U A37U C49U U53C | 0.597
G41C C61A | 0.593
A20G A21C C49U | 0.548
C30U A69U A70C | 0.737
A21C G63A | 0.88
G6A A15C G51A A57U G68A | ≤ 0.5
U2C A21U U35A G41C U47A G67C | ≤ 0.5
A21U A65G | 0.942
U8C G38A | 0.885
C4A A15C U35G | ≤ 0.5
G9A C61G | 0.705
U7A A45G C61G | ≤ 0.5
A42U U47G A57C C61A | ≤ 0.5
G10A U54C | 0.643
G9A U64C | 0.985
C27U G68U | 0.755
C4G C5G G9A C49A | 0.739
